CAL PDZ FP-1 = blocks peptide binding to the human CAL PDZ domain; Q9HD26; purified CAL PDZ, TMR-peptide fluorescence polarization, 1 h; inhibition, % at 24.9 µM; 300,000 tested, 0.92% active; AID 602252;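 active means mean inhibition of at least 30% with at least half of replicates also reaching 30%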;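 further: 0% = DMSO neutral control and 100% = excess unlabeled competitor peptide PRC23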
dFosB act-1 = mouse delta FosB homodimer activation | 340,000 tested, 0.99% active | activation, % at 25 µM | P13346 | purified delta FosB, TAMRA-CDK5 oligo fluorescence polarization; percent of positive-control signal above neutral wells | AID 493131;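 active means mean activation above about 17%, with every replicate also reaching it, limit read from the data, passing the limit was not always enough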
Target sequence (P13346 whole entry, looked up): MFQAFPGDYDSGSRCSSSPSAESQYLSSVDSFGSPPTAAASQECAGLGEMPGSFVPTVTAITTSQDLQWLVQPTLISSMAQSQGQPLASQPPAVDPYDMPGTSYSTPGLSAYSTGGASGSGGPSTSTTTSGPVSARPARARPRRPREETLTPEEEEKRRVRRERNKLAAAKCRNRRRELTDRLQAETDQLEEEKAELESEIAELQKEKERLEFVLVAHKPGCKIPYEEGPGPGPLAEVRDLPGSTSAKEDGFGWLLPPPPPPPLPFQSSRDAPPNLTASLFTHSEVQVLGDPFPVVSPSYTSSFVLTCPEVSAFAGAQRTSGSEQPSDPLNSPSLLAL
CDK5 inh = inhibitors of human CDK5/p35 kinase; 330,000 tested, 0.01% active; inhibition, % at 10 µM; Recombinant CDK5/p35, ADP-Glo luminescence, 60 min;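 active means highest replicate inhibition of at least 50% and at least 75% of replicates reaching 50%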;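 further: plate controls were DMSO neutral control for no effect and GW8510 at 10 µM for full effect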
Statin myotox sup = protects C2C12 myotubes from simvastatin toxicity. ATP luminescence, 48 h; scaled: DMSO 0, geranylgeraniol control 100. rescue of ATP level, % at 7.49 µM. 330,000 tested, 0.78% active. AID 602340;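 active means mean ATP rescue above about 67%, or every replicate alone reaching that limit, limit read from the data, passing the limit was not always enough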;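 further: myotubes were challenged with 10 µM simvastatin during compound exposure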
CAL PDZ FP-2 = blocks peptide binding to human CAL PDZ domain. 330,000 tested, 0.02% active. Q9HD26. purified CAL PDZ, TMR-peptide fluorescence polarization, 1 h. inhibition, % at 20 µM;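 active means highest replicate inhibition of at least 40%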;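 further: plate controls were DMSO neutral control wells for no effect and unlabeled competitor peptide control wells for full effect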
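Material: tagged CAL PDZ protein CerCALP, purified; buffer or medium: sodium phosphate/NaCl buffer pH 7.4 with TCEP, IgG, Thesit; also added: fluorescent TMR peptide probe; schedule: 1 h incubation at room temperature before polarization reading; technique: fluorescence polarization from S- and P-plane intensities, G-factor corrected; control set: unlabelled peptide and DMSO controls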
S100A4 MyoIIA = S100A4-myosin IIA interaction inhibition. P26447. S100A4/TAMRA-MyoIIA peptide fluorescence polarization. inhibition, % at 10.7 µM. 360,000 tested, 0.14% active. AID 652163;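 active means mean inhibition of at least 70% across replicates, with every replicate also reaching that level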
Target sequence (P26447 whole entry, looked up): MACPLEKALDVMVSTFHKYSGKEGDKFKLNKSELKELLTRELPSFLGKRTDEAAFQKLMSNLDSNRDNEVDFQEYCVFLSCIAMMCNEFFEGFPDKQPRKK
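System – human S100A4 monomer protein, biochemical binding assay · Buffer or medium – Calcium-containing HEPES buffer, pH 7.2 · Timing – 5 min between mix addition and reading · Also added – TAMRA-labelled myosin IIA heavy-chain peptide probe, 5 nM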
dFosB act-2 = enhances mouse delta FosB homodimer binding to DNA; 2,400 tested, under 10 active; purified delta FosB, TAMRA-CDK5 oligo fluorescence polarization; normalised: neutral wells 0, positive control 100; shares compounds with dFosB act-1; activation, % at 24.9 µM; AID 588690;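 active means highest replicate activation at or above 34% and every replicate reaching that threshold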;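 further: higher polarization means more probe DNA bound by delta FosB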
Numbers without * were called inactive; nt = not tested or not shown. Compounds with a hit are over-represented: about 2% of the library has one in this group of screens.

SMILES | CAL PDZ FP-1 | dFosB act-1 | CDK5 inh | Statin myotox sup | CAL PDZ FP-2 | S100A4 MyoIIA | dFosB act-2
O=C(/C=C/c1ccccc1)Nc1ccc(Br)cn1 | -0.7 | 22.8* | -0.8 | nt | -1.1 | 3.7 | 1.9
O=C(Nc1cccnc1)c1cc(-c2ccc(Br)cc2)on1 | nt | 4.2 | -0.3 | 13.8 | -0.3 | -14.6 | nt
O=C(Nc1ccccc1Cc1ccccc1)C1CC(=O)N(c2ccc3c(c2)OCCO3)C1 (stereo not given) | 2.9 | 35.7* | -1.4 | nt | 0.2 | nt | -0.3
COc1ccccc1N1CCN(/N=C/c2ccc([N+](=O)[O-])cc2)CC1 | nt | -4.7 | -0.1 | -13.3 | -0.2 | 0.2 | nt
COc1ccccc1C(=O)Nc1ccc(-c2nnn(CC(=O)NCc3ccco3)n2)cc1 | -4.8 | 41.8* | 1.7 | 17.3 | -0.7 | -3.7 | 6.7
COc1ccc(NC(=O)Nc2ccc3c(c2)C(=O)N([C@H](C)CO)C[C@H](C)[C@@H](CN(C)Cc2ccc4c(c2)OCO4)OCCCC[C@@H](C)O3)cc1 | nt | nt | nt | nt | nt | 4.7 | nt
C=CCNc1nc(Nc2ccc(-c3nc4ccccc4o3)cc2)nc(N2CCOCC2)n1 | -1.0 | 28.3* | 2.7 | -13.5 | -2.6 | 0.9 | 1.7
Oc1ccc(C[C@H]2CNC(=S)N2CC2CCCN2C[C@H](Cc2ccccc2)N2C[C@H](Cc3ccc(O)cc3)N(CCc3ccccc3)C2=S)cc1 (stereo not given in full) | 2.1 | 67.4* | -0.4 | 2.8 | 2.4 | 1.2 | 1.3
CCOc1ccc2nc(NC(=O)CC3Oc4ccccc4NC3=O)sc2c1 (stereo not given) | -1.4 | 28.7* | 1.4 | -18.8 | -3.0 | -23.1 | 2.7
COc1ccccc1NC(=O)c1ccc(S(=O)(=O)N2CCC(C)CC2)cc1 | -1.1 | -5.9 | 0.2 | -8.6 | -0.4 | -5.6 | nt
CC(C)NC(=O)N(C)C[C@@H]1Oc2ccc(NS(=O)(=O)c3ccccc3)cc2CC(=O)N([C@H](C)CO)C[C@@H]1C | nt | nt | nt | 0.5 | nt | 0.1 | nt
O=c1cc(-c2ccc([N+](=O)[O-])cc2)nc2cc(-c3ccc(F)cc3)[nH]n12 | -7.1 | -8.2 | -0.4 | nt | -0.7 | 7.4 | nt
COc1cccc(CNC(=O)C2CCC(CNc3nc(=S)[nH]c4ccccc34)CC2)c1 (stereo not given) | 0.1 | 37.5* | 2.1 | -28.0 | -0.3 | -1.7 | 2.1
COc1ccc(Cn2c(=S)[nH]c3cc(C(=O)NCc4cccnc4)ccc3c2=O)cc1 | -3.5 | 24.1* | -0.2 | nt | -0.7 | -11.4 | 1.2
Cc1cccc(N2CCN(c3cc(C)nc4nnnn34)CC2C)c1 (stereo not given) | -1.8 | -0.4 | 0.6 | nt | -1.5 | nt | nt
CCc1ccc(NC(=O)NNC(=O)c2cc3ccccc3cc2O)cc1 | -2.9 | 39.4* | -0.5 | nt | -2.1 | 0.5 | 4.3
CN(CCc1cnn(C)c1)Cc1cn(C)nc1-c1ccc2c(c1)OCCO2 | -1.7 | 0.7 | -1.5 | nt | -1.2 | 0.6 | nt
COC(=O)N/N=C/C1=CCC2CC1C2(C)C (stereo not given) | nt | 4.4 | -0.7 | 0.3 | 0.0 | 4.0 | nt
CC1(c2ccccc2)CC(C)(C)N(C(=O)CSc2nnc(N)s2)c2ccccc21 (stereo not given) | nt | -10.2 | -0.9 | nt | -1.9 | nt | nt
O=C(Nc1ccccc1)C1CCCN(C(=O)c2ccc(Cl)cc2)C1 (stereo not given) | 0.0 | -2.3 | 0.1 | nt | -3.7 | -4.1 | nt
COCC#Cc1ccc([C@H]2[C@H]3CN(S(=O)(=O)c4cccc(OC)c4)CCCCN3[C@H]2CO)cc1 | nt | nt | nt | nt | nt | 16.2 | nt
O=C(NCCOc1ccccc1)C1Nc2ccc(OC(F)(F)F)cc2C2C=CCC12 (stereo not given) | -4.6 | -8.3 | -0.2 | 4.1 | 1.1 | nt | nt
CCOc1ccc(S(=O)(=O)Nc2nc3ccccc3nc2-n2ccc(=NC(=O)c3cccs3)cc2)cc1 | -4.9 | 39.6* | 0.4 | 0.2 | -2.0 | -6.0 | 6.5
CCOc1ccc2nc(N(CCN(C)C)C(=O)/C=C/c3cccs3)sc2c1 | -1.0 | 31.9* | -3.6 | -12.8 | -3.7 | nt | 5.8
COc1ccc(-c2nnnn2-c2ccccc2OC)cc1 | 1.7 | 2.6 | -2.1 | -15.9 | nt | nt | nt
SMILES | CAL PDZ FP-1 | dFosB act-1 | CDK5 inh | Statin myotox sup | CAL PDZ FP-2 | S100A4 MyoIIA | dFosB act-2
CCCCc1ccc(NC(=O)CSC2=C(C#N)C(c3ccco3)C3=C(CCCC3=O)N2)cc1 (stereo not given) | -5.2 | -10.4 | 0.3 | nt | -1.5 | nt | nt
Cc1cccc(-n2nnnc2SCC(=O)c2cc(C)n(Cc3ccco3)c2C)c1 | 0.2 | 21.4* | 0.3 | -5.4 | -0.8 | nt | 1.3
O=C(C[C@H]1C/C=C\C[C@@H](Cc2ccc(F)cc2)C(=O)O[C@@H](c2ccccc2)CNC1=O)N[C@@H](CO)Cc1ccccc1 | -0.5 | 48.9* | 1.1 | -1.0 | 0.1 | -1.1 | 2.8
Cc1cnc(C(=O)N2CCN(S(=O)(=O)c3ccc(F)c(F)c3F)CC2)cn1 | 9.5 | 19.1* | 0.6 | 2.0 | 0.2 | -5.5 | -2.2
COc1ccc(CNC(=O)Cc2csc(Nc3nc(=S)[nH]c4ccccc34)n2)cc1 | nt | 35.4* | -0.9 | -16.3 | -1.4 | nt | 6.9
COc1ccc(CCNC(=O)CCn2c(SCC#N)nc3ccccc3c2=O)cc1OC | 1.2 | 22.2* | 0.0 | 25.6 | -2.4 | nt | 1.3
O=C(COc1ccc(/C=N/NC(=O)c2ccccc2O)cc1)Nc1ccc([N+](=O)[O-])cc1 | -1.0 | 24.4* | -0.3 | nt | -1.8 | 2.0 | -3.3
Cc1ccc(CN2CCN(Cc3ccc4c(c3)OCCO4)CC2CCO)cc1 (stereo not given) | 0.5 | -9.7 | -2.0 | nt | -1.9 | -17.1 | nt
COc1ccccc1NC(=O)NC1(C(=O)N2CCOCC2)CCCCC1 | nt | -0.2 | 0.6 | 13.6 | -1.1 | -3.6 | nt
Cc1cc(-c2nc3ncccc3o2)ccc1NC(=S)NC(=O)c1ccco1 | -5.6 | 24.7* | 0.2 | nt | -2.0 | 4.4 | 0.3
Oc1ccc(C[C@@H](CN2CCC[C@@H]2CN2C(=S)NC[C@@H]2Cc2ccccc2)N2C[C@H](Cc3ccccc3)N(CCc3ccccc3)C2=S)cc1 | nt | nt | nt | 8.4 | nt | -1.6 | nt
C=CCn1c(C)cc(-c2csc(NC(=O)C3CCN(c4ncnc5sc(C)c(C)c45)CC3)n2)c1C | -4.1 | 30.1* | 0.7 | -5.8 | -0.4 | -9.3 | 0.2
C=CCn1c(COc2ccc(F)cc2)nnc1SCC(=O)NC1CCCC1 | -2.3 | -1.1 | 0.6 | -14.3 | -1.9 | -5.4 | nt
Cc1ccc(C)c(NC(=O)CN2C(=O)NC(CCc3ccccc3)C2=O)c1 (stereo not given) | -0.2 | 33.6* | -1.0 | -6.7 | -0.8 | -6.1 | 1.0
C[C@H]1CN([C@@H](C)CO)C(=O)c2cc(C#CCN(C)C)cnc2O[C@@H]1CN(C)Cc1ccccc1F | nt | nt | nt | 15.5 | nt | 9.7 | nt
Cc1cc(N2CCCC2)nc2ccc(NC(=S)NCCCN3CCC(C)CC3)cc12 | -3.5 | 46.1* | -0.5 | nt | -1.0 | -5.9 | 2.3
COc1ccc(NC2CS(=O)(=O)CC2OC(=O)c2ccc(F)cc2)cc1 (stereo not given) | -1.5 | -3.2 | -1.4 | -1.0 | -1.0 | nt | nt

Assay outcomes (PubChem)
